This passage reports GI50 and MGM results from ChEMBL document CHEMBL1134690, “Preparation and cytotoxicity toward cancer cells of mono(arylimino) derivatives of beta-lapachone” (2001).

What all share (assay type): functional
One assay relates to COLO 205. Briefly: Cytotoxicity against colon […] cell lines. Conditions: Homo sapiens. The gist of the method: (§1)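 NCI human tumor cell line screen. Growth inhibition was read across a test range of 10^-4 to 10^-8 M. GI50 is the concentration giving 50% growth inhibition.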
The test system of another assay is CCRF-CEM. Kind of assay: Cytotoxicity against leukemia CCRF-CEM cell lines. Conditions: Homo sapiens. In a few lines:
as §1

The subject of a further assay is SF-295. Kind of assay: Cytotoxicity against CNS SF-295 cell lines. To be noted: Homo sapiens. The gist of the method:
as §1

A further assay relates to DU-145. Briefly: Cytotoxicity against prostate DU-145 cell lines. Conditions: Homo sapiens. In a few lines: as §1
The test system of assay [1] is Panel (Carcinoma cell lines). Briefly: Mean graph midpoint growth inhibition of human cancer cell lines. The gist of the method: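 Mean graph midpoint: the average GI50 across all human cancer cell lines successfully tested (~55) in the NCI screen. Values below or above the 10^-4 to 10^-8 M test range were set to the minimum (10^-8 M) or maximum (10^-4 M) concentration screened.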

For the next assay, the system named is LOX IMVI. Kind of assay: Cytotoxicity against melanoma LOXIMVI cell lines. Conditions: Homo sapiens. In a few lines:
as §1

Another assay relates to MDA-MB-435. Kind of assay: Cytotoxicity against breast MDA-MB-435 cell lines. To be noted: Homo sapiens. In a few lines:
as §1

The test system of the next assay is NCI-H23. Briefly: Cytotoxicity against lung NCI-H23 cell lines. To be noted: Homo sapiens. The gist of the method: as §1
The next assay concerns OVCAR-5. Kind of assay: Cytotoxicity against ovarian OVCAR-5 cell lines. To be noted: Homo sapiens. In a few lines:
as §1

A further assay concerns SN12C. Briefly: Cytotoxicity against renal SN12C cell lines. Conditions: Homo sapiens. In a few lines:
as §1

In the case of `CC1(C)CCC2=C(O1)c1ccccc1/C(=N/c1ccc([N+](=O)[O-])cc1)C2=O`, the GI50 turned out to be 16800 nM in the assay on COLO 205; 19600 nM with CCRF-CEM; 14900 nM with SF-295; 16800 nM in the assay on DU-145; 7590 nM in the assay with LOX IMVI; 15800 nM in the assay with MDA-MB-435. Further, the GI50 in the assay on NCI-H23 turned out to be 18300 nM; in the assay with OVCAR-5, 14500 nM; with SN12C it was 15900 nM. This compound also had an MGM in [1] of 15.5 µM.

On to `Cc1ccc(/N=C2\C(=O)C3=C(OC(C)(C)CC3)c3ccccc32)cc1`, for which the GI50 turned out to be 1800 nM in the assay on COLO 205; 2560 nM in the assay with CCRF-CEM; 1260 nM with SF-295; 1760 nM with DU-145; 300 nM with LOX IMVI; 190 nM in the assay with MDA-MB-435. The GI50 with NCI-H23 came to 920 nM; in the assay on OVCAR-5, 2030 nM; in the assay with SN12C it was 460 nM. This compound had an MGM in [1] of 0.89 µM.

As to `CC1(C)CCC2=C(O1)c1ccccc1/C(=N/c1ccccc1)C2=O`, the GI50 with COLO 205 came out at 1550 nM; in the assay with CCRF-CEM, 1550 nM; with SF-295, 1860 nM; with DU-145, 1560 nM; in the assay on LOX IMVI, 220 nM; in the assay with MDA-MB-435, 200 nM. Moreover, the 50% growth inhibitory concentration (GI50) turned out to be 1230 nM with NCI-H23, 1810 nM with OVCAR-5 and 1120 nM with SN12C. The MGM in [1] was determined as 1.17 µM.

Regarding `COc1ccc(/N=C2\C(=O)C3=C(OC(C)(C)CC3)c3ccccc32)cc1`, the concentration for 50% growth inhibition (GI50) in the assay with COLO 205 is 1020 nM; with CCRF-CEM, 1540 nM; in the assay on SF-295, 880 nM; in the assay with DU-145 it was 870 nM; in the assay with LOX IMVI it was 890 nM; in the assay with MDA-MB-435 it was 96 nM. Moreover, the results for the GI50 with NCI-H23, with OVCAR-5 and in the assay with SN12C were 1170 nM, 12300 nM and 900 nM, respectively. The same compound registered an MGM in assay [1] of 1.15 µM.

Regarding `CC1(C)CCC2=C(O1)c1ccccc1C(=O)C2=O` [LAPACHONE], the GI50 is 1780 nM in the assay with COLO 205; 1410 nM in the assay with CCRF-CEM; 1540 nM in the assay with SF-295; 1740 nM in the assay with DU-145; 310 nM with LOX IMVI; 21400 nM with MDA-MB-435. Besides, the GI50 in the assay with NCI-H23 worked out at 760 nM; in the assay on OVCAR-5, 1820 nM; in the assay with SN12C, 1450 nM. The compound also came in with an MGM in assay [1] of 1.12 µM.

The term GI50 denotes the concentration giving 50% growth inhibition. Higher therefore signals lower sensitivity of the cells.
